We go through 3 compounds from ChEMBL document CHEMBL1649113, “Efficacy of the combination of tachyplesin III and clarithromycin in rat models of Escherichia coli sepsis” (Antimicrob Agents Chemother, 2008).

Converted amounts (≈) assume the structure as drawn. The source made the active and inactive calls. The calls are words filed in the database; no cut-off is given here. Bridge positions count the residues as written; N and C are the ends. Peptide text beside a SMILES is read from it.

Data set [1] concerns Escherichia coli. The experiment in a line: Antibacterial activity against Escherichia coli ATCC 25922 assessed as inhibition of bacterial growth at 4 mg/L. The format is functional, organism-based.
For data set [2], the system named is Rattus norvegicus. Briefly: Decrease in TNF-alpha level in plasma of Escherichia coli serotype 0111:B4 infected Wistar rat at 1 mg/kg, iv administered immediately after LPS challenge. The format is functional, organism-based. More on the design: dose 1 mg/kg. The method in brief: (§1)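 Anaesthetised male Wistar rats (15 per group) given 1.0 mg E. coli 0111:B4 LPS i.p. in 500 μl saline, treated immediately; saline controls. Tail-vein blood sampled into EDTA at 0, 2, 6, 12 and 36 h. Endotoxin by Limulus amebocyte lysate: plasma twofold diluted, heated 5 min at 75°C, read against a 0–0.5 EU/ml standard curve. TNF-α by sandwich ELISA at 450 nm, in duplicate, lower limit 0.05 ng/ml.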

Data set [3] has as its system Rattus norvegicus. The experiment in a line: Decrease in endotoxin level in plasma of Escherichia coli serotype 0111:B4 infected Wistar rat at 1 mg/kg, iv administered immediately after LPS challenge. More on the design: dose 1 mg/kg. It counts as functional, organism-based. The method in brief:
as §1

Data set [4] relates to Escherichia coli. The experiment in a line: Antibacterial activity against Escherichia coli ATCC 25922 by CLSI method. It counts as functional. The method in brief: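 Broth MIC by CLSI (NCCLS M7-A6) dilution method, run in triplicate.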
Data set [5] has as its system Escherichia coli. Briefly: Antibacterial activity against Escherichia coli ATCC 25922 by CLSI method in presence of 2 mg/L tachyplesin 3. The format is functional. The procedure, abridged: (§2)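 Permeabilisation assay: 1 × 10^5 CFU added to twofold clarithromycin dilutions (1,000–0.5 μg/ml) in Iso-Sensitest broth, with or without peptide. Clarithromycin MIC compared with and without peptide. The lowest peptide level needed for sensitivity to 30 μg/ml clarithromycin was also determined.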

For data set [6], the system named is Escherichia coli. The experiment in a line: Antibacterial activity against Escherichia coli by CLSI method in presence of 2 mg/L tachyplesin 3. It counts as functional, organism-based. The method in brief: as §2
Data set [7] concerns Escherichia coli. The experiment in a line: Antibacterial activity against 1x10^9 CFU Escherichia coli ATCC 25922 infected Wistar rat assessed as rat mortality at 60 mg/kg, iv administered immediately after bacterial challenge measured 72 hrs postinfection (Rvb mortality = 100%). The format is functional.
In data set [8] the test system is Escherichia coli. The experiment in a line: Antibacterial activity against 1x10^9 CFU Escherichia coli ATCC 25922 infected Wistar rat assessed as rat bacterial count in peritoneal fluid at 50 mg/kg, iv administered immediately after bacterial challenge measured 72 hrs postinfection (Rvb= 8.86 logCFU/ml). The format is functional. The method in brief:
(§3)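 Male Wistar rats (3–5 months, 300–400 g) under ketamine/xylazine anaesthesia, inoculated i.p. with 1 × 10^9 CFU log-phase E. coli ATCC 25922 in 1 ml saline. Drug given immediately after challenge; saline controls; 15 rats per group. Survivors killed at end of 72 h. Peritoneal lavage with 10 ml saline, plated on blood agar at 35°C for 48 h, aerobic and anaerobic. Detection limit ≤2 log10 CFU/ml. Mean ± SD.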

The test system of data set [9] is Rattus norvegicus. The experiment in a line: Toxicity in Wistar rat assessed as effect on physiological parameters at 1 mg/kg, iv. The format is organism-based. Also on record: dose 1 mg/kg, route intravenous. Particulars: in vivo. The procedure, abridged: (§4)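 Rats receiving the peptide were watched for local inflammation, anorexia, weight loss, diarrhoea, fever and behavioural change. A separate uninfected group given 1 mg/kg peptide was monitored for temperature, pulse, blood pressure, respiration and oxygenation.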

In data set [10] the test system is Escherichia coli. The experiment in a line: Antibacterial activity against Escherichia coli clinical isolates by CLSI method in presence of 2 mg/L tachyplesin 3. The format is functional. The method in brief:
as §2

Data set [11] concerns Escherichia coli. The experiment in a line: Antibacterial activity against Escherichia coli ATCC 25922 by CLSI method in presence of clarithromycin. The format is functional.
Data set [12] concerns Escherichia coli. The experiment in a line: Antibacterial activity against Escherichia coli ATCC 25922 assessed as bacterial count after 24 hrs. The format is functional.
Data set [13] relates to Escherichia coli. Briefly: Antibacterial activity against 1x10^9 CFU Escherichia coli ATCC 25922 infected Wistar rat assessed as rat mortality at 1 mg/kg, iv administered immediately after bacterial challenge measured 72 hrs postinfection (Rvb mortality = 100%). It counts as functional.
Data set [14] deals with Escherichia coli. The experiment in a line: Antibacterial activity against 1x10^9 CFU Escherichia coli ATCC 25922 infected Wistar rat assessed as rat bacterial count in peritoneal fluid at 1 mg/kg, iv administered immediately after bacterial challenge measured 72 hrs postinfection (Rvb= 8.86 logCFU/ml). It counts as functional. The method in brief: as §3
Data set [15] concerns Rattus norvegicus. Briefly: Toxicity in Wistar rat assessed as occurrence of adverse events at 1 mg/kg, iv. It counts as organism-based. Also on record: dose 1 mg/kg, route intravenous. The following applies: in vivo. The procedure, abridged:
as §4

For data set [16], the system named is Escherichia coli. The experiment in a line: Antibacterial activity against Escherichia coli ATCC 25922 by CLSI method in presence of tachyplesin 3. It counts as functional.

Usually MIC stands for the lowest concentration that inhibits growth of the organism.

Turning to `CC[C@H](C)[C@H](NC(=O)CNC(=O)[C@H](CCCNC(=N)N)NC(=O)[C@H](Cc1ccc(O)cc1)NC(=O)[C@H](CS)NC(=O)[C@@H](NC(=O)[C@H](CCCNC(=N)N)NC(=O)[C@H](Cc1ccccc1)NC(=O)[C@H](CS)NC(=O)[C@H](Cc1c[nH]c2ccccc12)NC(=O)[C@@H](N)CCCCN)C(C)C)C(=O)N[C@@H](CS)C(=O)N[C@@H](Cc1ccc(O)cc1)C(=O)N[C@@H](CCCNC(=N)N)C(=O)N[C@@H](CCCCN)C(=O)N[C@@H](CS)C(=O)N[C@@H](CCCNC(=N)N)C(N)=O` (H-KWCFRVCYRGICYRKCR-NH2), in the data set on Escherichia coli [1], the inhibition result was “Active”. For the same compound, the outcome in the data set with Rattus norvegicus [2] and with Rattus norvegicus [3] was Active.
As to `CC[C@H]1OC(=O)[C@H](C)[C@@H](O[C@H]2C[C@@](C)(OC)[C@@H](O)[C@H](C)O2)[C@H](C)[C@@H](O[C@@H]2O[C@H](C)C[C@H](N(C)C)[C@H]2O)[C@](C)(OC)C[C@@H](C)C(=O)[C@H](C)[C@@H](O)[C@]1(C)O` [CLARITHROMYCIN], the MIC was found to be 128 µg/mL (≈ 171 µM) against Escherichia coli [4], 32 µg/mL in the data set on Escherichia coli [5] and 32 µg/mL in the data set with Escherichia coli [10]. In addition, the inhibition entry with Escherichia coli [6] is “Active”. Also, the Activity is 66.6% in the data set with Escherichia coli [7] and “Non-toxic” in the data set on Rattus norvegicus [9]. Besides, in the data set on Escherichia coli [8], the log10CFU/ml was 6.68.
For `CC[C@H](C)[C@@H]1NC(=O)CNC(=O)[C@H](CCCNC(=N)N)NC(=O)[C@H](Cc2ccc(O)cc2)NC(=O)[C@@H]2CSSC[C@H](NC1=O)C(=O)N[C@@H](Cc1ccc(O)cc1)C(=O)N[C@@H](CCCNC(=N)N)C(=O)N[C@@H](CCCCN)C(=O)N[C@H](C(=O)N[C@@H](CCCNC(=N)N)C(N)=O)CSSC[C@H](NC(=O)[C@H](Cc1c[nH]c3ccccc13)NC(=O)[C@@H](N)CCCCN)C(=O)N[C@@H](Cc1ccccc1)C(=O)N[C@@H](CCCNC(=N)N)C(=O)N[C@@H](C(C)C)C(=O)N2` [TACHYPLESIN III] (H-KWCFRVCYRGICYRKCR-NH2; disulfide 3-16, 7-12), the “fractional inhibitory concentration index (FICI)” value with Escherichia coli [11] and in the data set on Escherichia coli [16] was 0.385 in each case. Besides, in the data set on Escherichia coli [12], the CFU was 5.65 ×10⁶ /ml. Also, the Activity in the data set with Escherichia coli [13] was 33.3%; with Rattus norvegicus [15], “Non-toxic”. Besides, in the data set on Escherichia coli [14], the log10CFU/ml is reported as 4.46.
